From ChEMBL document CHEMBL4513216, “Probing the Open Global Health Chemical Diversity Library for Multistage-Active Starting Points for Next-Generation Antimalarials” (ACS Infect Dis, 2020)

Assay: Toxicity liver stage against HepG2, at 10uM
Format: cell-based
Set-up: test concentration 10 uM, cell line HepG2-A16-CD81EGFP
Settings: human, HepG2-A16-CD81EGFP cells; read-out: INHIBITION
Summary of the method: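 Uninfected HepG2-A16-CD81EGFP cells, 3 × 10^3 per well, 1536-well, plated on prespotted compound at 10 μM final, parasite-free screening media added to match infected plates; puromycin 10 μM positive, DMSO 0.5% negative; run in parallel with 48 h PbLuc assay at 37 °C, 5% CO2; viability by CellTiter-Glo luminescence, normalized to controls.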

| SMILES | cytotoxicity at 10 µM [%] |
| --- | --- |
| O=C(NCCCN1CCOCC1)c1ccc(Cl)cc1Cl | -3.64 |
| CCCN1CCC(NC(=O)Nc2ccc(OC)c(OC)c2)CC1 | -13.4 |
| CC(=O)NC[C@@H]1C=C(C)[C@H](CC(=O)NCCN(C)C)C[C@H]1C(C)C | 0.939 |
| CCSc1ncccc1C(=O)NCc1ccc(N(C)C)cc1 | 4.36 |
| CC(=O)N1N=C(c2cccs2)OC1C(=O)Nc1ccccc1 (stereo unspecified) | -5.58 |
| CCc1c(O)nc(SCC(=O)c2ccccc2)n(-c2ccccc2)c1=O | 3.19 |
| COc1ccc(CNC(=O)NCC(O)(c2cccs2)C2CC2)cc1 (stereo unspecified) | 0.227 |
| O=C(C1CCC1)N1CCO[C@@H]2CNC[C@@H]21 | 1.44 |
| CC(C)C(=O)N1CCN(S(C)(=O)=O)CC2(CC(=O)N(C)C2)C1 (stereo unspecified) | 8.91 |
| CC1c2ncc(Cn3cncn3)n2CCN1C(=O)[C@H]1CCCO1 (stereo partly specified) | -4.12 |
| CN(C)CCNC(=O)c1cc2c(s1)CCN2S(C)(=O)=O | 0.705 |
| O=S(=O)(NC1=NCN(CCc2ccccc2)CN1)c1ccc(F)cc1 | 3.47 |
| CC1(C)Cc2ccccc2-c2nc(NCCO)[nH]c(=O)c21 | -5.46 |
| O=C(C1CCC1)N1CCC2(COCc3cnc(N4CCOCC4)nc32)C1 (stereo unspecified) | -11.8 |
| Cc1ccc(-c2nc(C3CCN(C(=O)c4ccnn4C)CC3)no2)cn1 | -5.17 |
| c1cnnc(N[C@@H]2CC[C@@H]3CN(Cc4ccc5cc[nH]c5c4)C[C@@H]32)c1 | -0.423 |
| COc1cc(CCC(=O)N2CCC(c3cc4nccnc4[nH]3)CC2)on1 | 3.67 |
| Cc1cc(C)nc(C2(C)CCCN2CCO)n1 (stereo unspecified) | -3.89 |
| Cc1cc(CN2CCN(Cc3ccccc3F)CC2)no1 | 4.51 |
| CC(C#N)CNC(=O)Nc1ccc(-c2ccc[nH]2)cc1 (stereo unspecified) | 1.2 |
| NC(=O)c1cnc(NCC(=O)NCc2ccccc2)c(Cl)c1 | 3.89 |
| Cn1nc(C(=O)NC2(c3ccccc3)CCC2)ccc1=O | 1.42 |
| Cc1ccc(NC(=O)N2CCOC(C)(c3cnn(C)c3)C2)c(C)c1 (stereo unspecified) | 6.05 |

| SMILES | cytotoxicity at 10 µM [%] |
| --- | --- |
| COc1ccc(F)cc1CN(CC(N)=O)C(C)C | -1.68 |
| CCC1CN(CCNS(C)(=O)=O)c2ccccc2O1 (stereo unspecified) | -2.67 |
| CCc1ocnc1C(=O)N1CCC2(CC1)OCC(C)O2 (stereo unspecified) | 4.44 |
| CNC(=O)c1cc(NC(=O)NC(C)CCc2cccn2C)ccc1F (stereo unspecified) | -2.01 |
| CCCC(=O)N1CCC2(CC1)OCCO2 | 5.22 |
| Cc1c(F)cccc1NC(=O)N(C(C)CS(C)(=O)=O)C1CC1 (stereo unspecified) | 8.29 |
| O=C(c1cnc(NCCC2CCCO2)c(Cl)c1)N1CCCCC1 (stereo unspecified) | -2.01 |
| COc1cc(C(=O)NS(=O)(=O)c2cncc(Br)c2)cc(OC)c1C | 4.77 |
| CN(Cc1ccncc1)C(=O)NC1CCS(=O)(=O)C1 (stereo unspecified) | -2.94 |
| Cc1nc(CNC(=O)Nc2cc(C(F)(F)F)c[nH]c2=O)cs1 | 0.868 |
| CN(C)C(=O)C1CCCN1CCCNC(=O)Cc1ccccc1F (stereo unspecified) | 0.646 |
| Cc1ncc2c(n1)CCN(C(C(N)=O)c1ccccc1)C2 (stereo unspecified) | -2.62 |
| CCN(CC)C(=O)Cc1csc(C(C)C)n1 | -1.55 |
| CC(C)(C)n1nc(C2CC2)cc1C(=O)NCC1(C(N)=O)CCOCC1 | -11.1 |
| CC(C)c1nn(C)c(N(C)C)c1CNC1CCCCNC1=O (stereo unspecified) | 2.91 |
| O=C(NCCc1ccccn1)N1CCOC(c2ccccc2Cl)C1 (stereo unspecified) | -7.75 |
| CC(C)(CNc1c(C#N)cnc2ccc(Cl)cc12)C(N)=O | 9.19 |
| CN(C)C(CNC(=O)c1[nH]nc(C2CC2)c1Br)C1CC1 (stereo unspecified) | -4.14 |
| CC(c1nc(C(C)(C)C)no1)S(=O)(=O)CC(=O)N1CCCC1 (stereo unspecified) | -2.21 |
| COc1ccccc1C(C)CNC(=O)c1[nH]ncc1Br (stereo unspecified) | 18.1 |
| CC(=O)NCC1CCCN(C(=O)Cc2c(C)noc2C)C1 (stereo unspecified) | 17.4 |
| CCc1nc2n(n1)CCCC2NC(=O)Nc1ccc(F)cc1C#N (stereo unspecified) | -0.802 |
| Cc1cc(Br)ccc1NCc1ccc(C(=O)N(C)C)[nH]1 | 5.68 |

| SMILES | cytotoxicity at 10 µM [%] |
| --- | --- |
| CCS(=O)(=O)NCCNC(=O)c1cc(Cl)c2c(c1)OCCCO2 | 5.98 |
| CCN(CC)C(=O)CCNC(=O)Cc1nc(-c2ccco2)oc1C | 26.8 |
| CC(C(=O)NCc1ccnc(N(C)C)c1)n1cncn1 (stereo unspecified) | -9.7 |
| Cc1nc(C(C)(C)NC(=O)Nc2cccc(C#N)c2)no1 | -7.79 |
| Cn1cc(-c2cnc(-c3ccnn3C)nc2)cc1C(=O)N1CCCC1 | 4.55 |
| O=C(NCCc1nccs1)C1CCCN(Cc2ccco2)C1 (stereo unspecified) | 1.5 |
| Cc1nc2cc(CNC(=O)C3CC(=O)N(CCN(C)C)C3)ccc2n1C (stereo unspecified) | -4.31 |
| Cc1ccccc1CN(CCN(C)C)Cc1ccc(C(=O)O)cc1 | -1.6 |
| CN(CCc1cn[nH]c1)Cc1nc(Cc2cccc(F)c2)no1 | -1.53 |
| CC(C)[C@@H]1CN(Cc2ccccc2C#N)C[C@H]1NC(=O)N(C)C | -12.3 |
| O=C1CCC2(CCN(CCSc3ccccc3)CC2)CN1CCCO | 2.09 |
| CN(C)CCNc1cc(-c2ncccn2)c2cc[nH]c2n1 | 6.39 |
| CC(c1ccc2c(c1)OCCO2)N(C)C(=O)c1ccnnc1 (stereo unspecified) | 0.94 |
| CCNc1ncc(C(=O)NCCc2ccc(C)c(C)c2)cn1 | -5.1 |
| CCC/C=C/c1ccc(CN2CCCC2)cn1 | -16.1 |
| Cc1ccc([C@@H]2CN(C(=O)c3ccoc3C)C[C@H]2NC(=O)C2CC2)cc1 | 4.22 |
| COC(=O)C(CO)NC(=O)c1cn(Cc2ccccc2F)nn1 (stereo unspecified) | -1.14 |
| CCC(C(=O)NC1CCCCC1)n1ccc2ncccc2c1=O (stereo unspecified) | 2.17 |
| O=C(NCCc1c[nH]cn1)C1CCCN(C2CCOCC2)C1 (stereo unspecified) | 1.58 |
| Cc1nc2c(c(NC3CCN(Cc4ccccc4)CC3)n1)CCNCC2 | -6.74 |
| Cc1nn(C)cc1CN1CCCn2nc(CNC(=O)C3CCC3)cc2C1 | 2.84 |
| COCCC(=O)N1CCCC(CCC(=O)NCc2ccccc2F)C1 (stereo unspecified) | 11 |
| CNc1ncccc1C(=O)N1CCCC2(C1)C(=O)N(C)c1ccccc12 (stereo unspecified) | -5.27 |

| SMILES | cytotoxicity at 10 µM [%] |
| --- | --- |
| Cc1cc(=O)c(C(=O)N2CCCCC2c2ccc(F)cc2)c[nH]1 (stereo unspecified) | 3.71 |
| COc1ccc(OC2CCN(C(=O)CCc3n[nH]c(C)n3)CC2)cc1 | 4.66 |
| CCc1nc2ccccc2n1C(CC)C(=O)N(C)CCc1noc(C)n1 (stereo unspecified) | 3.02 |
| COc1ccc(Oc2nccc3occc23)cc1CN1CCCC1 | -24.6 |
| O=C(c1ccc(CNC2CCSC2)cc1)N1CCCC1 (stereo unspecified) | -4.05 |
| NC(=O)NCCC(=O)NCc1cccnc1N1CCc2ccccc2C1 | 4.92 |
| CN(C)CCNC(=O)c1ccc(OC2CCN(S(C)(=O)=O)CC2)c(Cl)c1 | 1.33 |
| Cc1nc[nH]c1CN1CCN(C(=O)c2cccs2)[C@H]2CS(=O)(=O)C[C@H]21 | -0.0714 |
| CNc1ccc(CC2CCCN(C(=O)c3cncnc3C)C2)nn1 (stereo unspecified) | 5.99 |
| CCNc1cc2c(nn1)CCN(C(=O)c1cccc3c1OCO3)C2 | -9.88 |
| Cc1cnn(CCC(=O)N2CCCC(c3noc(C)n3)C2)c1 (stereo unspecified) | -3.98 |
| CN(Cc1ccco1)C(=O)CN1CCCC1Cn1cncn1 (stereo unspecified) | -24.1 |
| CCN(CC)Cc1ccc(C(=O)N2CCCC2Cn2cc(C)cn2)o1 (stereo unspecified) | -11.4 |
| Cc1nc2cc(=O)[nH]n2c(C)c1CC(=O)NCCCc1ccccc1 | -7.33 |
| CNS(=O)(=O)c1cccc(CNC(=O)c2cc(C)no2)c1 | -10.3 |
| Cc1ccc(C(=O)NC2CCN(C(=O)NCc3ccccn3)CC2)o1 | -12.2 |
| Cc1cnn(CC2CCCN2C(=O)c2n[nH]c(=O)c3ccccc23)c1 (stereo unspecified) | -21.9 |
| CCn1c(C)nnc1CN(C)C1CCN(CC2CCC2)C1 (stereo unspecified) | -11.5 |
| Cc1nc(C)n(CC2CCCN(CCC(=O)NC3CCCCC3)C2)n1 (stereo unspecified) | -3.39 |
| O=C(c1sccc1C1CC1)N1CCCN(Cc2cscn2)CC1 | -14.7 |
| CCc1nc(CN2CCOC(CN(C)c3cccnn3)C2)cs1 (stereo unspecified) | 5.35 |
| O=C(c1cccc2ncccc12)N1CCCN(c2cccnn2)CC1 | -2.08 |
| O=C(c1cccnc1O)N1CCCN(c2cccnn2)CC1 | 6.82 |

| SMILES | cytotoxicity at 10 µM [%] |
| --- | --- |
| CN(Cc1nnc(C2CC2)o1)CC1CCCN1c1cccnn1 (stereo unspecified) | -6.54 |
| CC(C)C(Sc1nnnn1-c1ccccc1)C(=O)NCc1cccnc1 (stereo unspecified) | -3.02 |
| CN(C)C(=O)CS(=O)(=O)Cc1cc(Cl)c2c(c1)OCO2 | -6.24 |
| CSC(C)C(=O)N1CCCN(Cc2cscn2)CC1 (stereo unspecified) | -2.19 |
| CCOCC(O)CN1CCN(C(=O)Cc2ccccc2C)CC1 (stereo unspecified) | -3.43 |
| CCCSCC(=O)NS(=O)(=O)c1ccc2c(c1)OCCO2 | -9.78 |
| Fc1cccc(-c2nc(CN3CCOC(Cn4cncn4)C3)co2)c1 (stereo unspecified) | -11.4 |
| CCSc1nnc([C@@H](N)CC(C)C)o1 | -2.39 |
| CN1C(=O)C2(CCN(Cc3cccnc3)CC2)c2cccc(F)c21 | 6.77 |
| O=C([C@@H]1CC[C@@H]2[C@@H](CCN2Cc2ccoc2)O1)N1CCCC1 | -10.2 |
| O=C(c1ccoc1)N1C[C@@H]2OCCN(c3ncccn3)[C@@H]2C1 | 5.09 |
| CS(=O)(=O)NCc1cn2c(n1)CN(Cc1ccoc1)CC2 | 7.92 |
| COCC(=O)N1CCC[C@]2(C(=O)N(C)C)CN(c3ccccn3)C[C@@H]2C1 | -10.1 |
| Cc1ccc(C(CNCc2c[nH]nc2C)N(C)C)cc1 (stereo unspecified) | 8.42 |
| CN1CC2(CCN(CC3CC3)CC2)COc2ccccc2S1(=O)=O | -0.697 |
| CS(=O)(=O)NC[C@@H]1OC[C@H]2CN(Cc3ccsc3)CC[C@H]21 | 14.3 |
| c1ccc(CN2CCC3(CC2)CCN(Cc2cccs2)C3)nc1 | 4.17 |
| CCCOc1ccc(C(=O)N2CC[C@@H]3CC[C@H](C2)N3)cc1Cl | -6.94 |
| O[C@@H]1CC(CNCc2cccc(Cl)c2)(COc2cnccn2)C[C@@H]1O (stereo partly specified) | -3.58 |
